Laboratory results reported in ChEMBL document CHEMBL3525966, “Compartmental and enzyme kinetic modeling to elucidate the biotransformation pathway of a centrally acting antitrypanosomal prodrug” (Drug Metab Dispos, 2013).

What was measured:
[1] = tested on: Liver microsome; test: Prodrug conversion in rat liver microsomes assessed as elution time treated with 10 uM DB868 after 180 mins incubation by HPLC-UV chromatography; assay type: ADME; conditions: 3 h
Summary of the method: (§1)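 HLM or RLM (0.5 mg/mL) were incubated in triplicate in 100 mM phosphate pH 7.4 with 10 mM MgCl2 and an NADPH-regenerating system (1 mM NADP+, glucose 6-phosphate, G6PDH). DB868 was 10 µM. Sampled up to 180 min. Prodrug and metabolites were measured by HPLC-UV at 359 nm and expressed relative to initial prodrug; DB829 LLOQ 50 nM.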

[2] = tested on: Liver microsome; test: Prodrug conversion in human liver microsomes assessed as elution time treated with 10 uM DB868 after 180 mins incubation by HPLC-UV chromatography; assay type: ADME; conditions: 3 h; summary of the method: as §1
[3] = Drug metabolism in sandwich-cultured rat hepatocytes treated with 10 uM DB868 after 24 hrs of incubation by HPLC-MS/MS analysis; assay type: ADME, cell-based, Hepatocyte
Summary of the method: (§2)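 Sandwich-cultured hepatocytes were used on day 5 (human) or day 4 (rat) and rinsed with warm phenol-red-free DMEM. They were then exposed to 10 µM DB868 (0.1–0.2% DMSO) at 37°C. Medium and methanol/water cell lysates were collected at 0.5, 2, 4 and 24 h. Analytes were quantified by HPLC/MS/MS with deuterated internal standards; protein by Bradford. Replicates: 6 (human) or 4 (rat).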

[4] = Ratio of drug metabolism in sandwich-cultured human hepatocytes to drug metabolism in sandwich-cultured rat hepatocytes treated with 10 uM DB868 after 24 hrs of incubation by HPLC-MS/MS analysis
[5] = tested on: Liver microsome; test: Drug level in human liver microsomes treated with 10 uM DB868 prodrug after 180 mins incubation by HPLC-UV chromatography relative to initial prodrug concentration; assay type: ADME; conditions: 3 h; summary of the method: as §1
[6] = tested on: Liver microsome; test: Prodrug conversion in rat liver microsomes treated with 10 uM DB868 after 180 mins incubation by HPLC-UV chromatography; assay type: ADME; conditions: 3 h; summary of the method: as §1
[7] = Drug metabolism in sandwich-cultured human hepatocytes treated with 10 uM DB868 after 24 hrs of incubation by HPLC-MS/MS analysis; assay type: ADME, cell-based, Hepatocyte; summary of the method: as §2
[8] = target: T1, Cytochrome P450 3A4 (Homo sapiens, UniProt P08684); test: Drug metabolism in human recombinant CYP3A4 treated with at 5 uM DB868 after 15 mins incubation by HPLC-UV chromatography; conditions: recombinant enzyme
[9] = Drug metabolism in sandwich-cultured human hepatocytes treated with 10 uM DB868 after 4 hrs of incubation by HPLC-MS/MS analysis; assay type: ADME, cell-based, Hepatocyte; summary of the method: as §2
[10] = target: T2, Cytochrome P450 4F1 (Rattus norvegicus, UniProt P33274); test: Drug metabolism in rat recombinant […] treated with at 5 uM DB868 after 180 mins incubation by HPLC-UV chromatography; assay type: ADME; conditions: recombinant enzyme, 3 h
T2 sequence (P33274 whole entry): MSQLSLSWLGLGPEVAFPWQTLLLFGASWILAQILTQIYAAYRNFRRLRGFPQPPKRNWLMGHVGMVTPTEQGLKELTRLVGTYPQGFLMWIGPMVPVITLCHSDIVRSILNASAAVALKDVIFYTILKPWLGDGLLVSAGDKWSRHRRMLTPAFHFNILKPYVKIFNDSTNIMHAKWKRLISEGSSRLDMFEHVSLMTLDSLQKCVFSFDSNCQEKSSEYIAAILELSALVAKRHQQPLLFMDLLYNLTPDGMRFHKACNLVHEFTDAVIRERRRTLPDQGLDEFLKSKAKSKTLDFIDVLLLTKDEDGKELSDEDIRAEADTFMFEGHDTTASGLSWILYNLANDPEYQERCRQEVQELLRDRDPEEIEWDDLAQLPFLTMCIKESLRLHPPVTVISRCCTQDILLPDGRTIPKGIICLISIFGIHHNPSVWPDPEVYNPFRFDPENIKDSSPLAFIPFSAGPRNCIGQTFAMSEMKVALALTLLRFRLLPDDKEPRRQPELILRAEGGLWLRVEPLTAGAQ

[11] = target: T3, Cytochrome P450 1A2 (Homo sapiens, UniProt P05177); test: Activity at human recombinant CYP1A2-mediated drug metabolism treated with 5 uM DB868 after 180 mins incubation by HPLC-UV chromatography; assay type: ADME; conditions: recombinant enzyme, 15 min, in the assay text read “15 mins” for “180 mins”
T3 sequence (P05177 whole entry): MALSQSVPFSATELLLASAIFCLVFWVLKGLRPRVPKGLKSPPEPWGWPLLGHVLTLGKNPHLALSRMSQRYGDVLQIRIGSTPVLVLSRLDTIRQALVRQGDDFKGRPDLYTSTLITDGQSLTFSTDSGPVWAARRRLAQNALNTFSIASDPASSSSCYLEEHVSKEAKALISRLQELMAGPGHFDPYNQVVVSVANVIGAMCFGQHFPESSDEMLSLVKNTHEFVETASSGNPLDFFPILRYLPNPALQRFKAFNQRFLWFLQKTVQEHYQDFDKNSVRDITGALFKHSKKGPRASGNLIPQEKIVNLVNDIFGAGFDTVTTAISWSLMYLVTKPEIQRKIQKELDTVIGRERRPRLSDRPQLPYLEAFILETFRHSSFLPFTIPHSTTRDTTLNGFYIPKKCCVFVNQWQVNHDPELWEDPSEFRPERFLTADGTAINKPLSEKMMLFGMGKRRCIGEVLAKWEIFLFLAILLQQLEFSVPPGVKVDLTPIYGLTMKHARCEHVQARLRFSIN
Summary of the method: (§3)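 Insect-cell-expressed human or rat P450 (with NADPH-P450 reductase, some also with cytochrome b5) at 0.1 pmol/µL in 100 mM potassium phosphate pH 7.4 with 10 mM MgCl2. DB868 (for M1) or M1 (for M2) was added at 5 µM (0.5% DMSO) and started with 2 mM NADPH. Stopped after 15 min with ice-cold acetonitrile, then HPLC-UV. Duplicate incubations.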

[12] = tested on: Liver microsome; test: Drug metabolism in human liver microsomes assessed as (3Z,3'Z)-6,6'-(furan-2,5-diyl)bis(N'-hydroxynicotinimidamide) formation measured per mg of protein by HPLC-MS/MS analysis; assay type: ADME
Summary of the method: (§4)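 M2 formation kinetics: HLM (0.5 mg/mL) with M1 at 0.1–25 µM in phosphate pH 7.4 with MgCl2, started with 2 mM NADPH. Run 5 min in triplicate under initial-rate conditions. Quantified by HPLC/MS/MS and fitted to the Hill equation (S50, Vmax, n).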

[13] = target: T4, Cytochrome P450 1A2 (Rattus norvegicus, UniProt P04799); test: Drug metabolism in rat recombinant CYP1A2 treated with at 5 uM DB868 after 180 mins incubation by HPLC-UV chromatography; assay type: ADME; conditions: recombinant enzyme, 15 min, in the assay text read “15 mins” for “180 mins”; summary of the method: as §3
T4 sequence (P04799 whole entry): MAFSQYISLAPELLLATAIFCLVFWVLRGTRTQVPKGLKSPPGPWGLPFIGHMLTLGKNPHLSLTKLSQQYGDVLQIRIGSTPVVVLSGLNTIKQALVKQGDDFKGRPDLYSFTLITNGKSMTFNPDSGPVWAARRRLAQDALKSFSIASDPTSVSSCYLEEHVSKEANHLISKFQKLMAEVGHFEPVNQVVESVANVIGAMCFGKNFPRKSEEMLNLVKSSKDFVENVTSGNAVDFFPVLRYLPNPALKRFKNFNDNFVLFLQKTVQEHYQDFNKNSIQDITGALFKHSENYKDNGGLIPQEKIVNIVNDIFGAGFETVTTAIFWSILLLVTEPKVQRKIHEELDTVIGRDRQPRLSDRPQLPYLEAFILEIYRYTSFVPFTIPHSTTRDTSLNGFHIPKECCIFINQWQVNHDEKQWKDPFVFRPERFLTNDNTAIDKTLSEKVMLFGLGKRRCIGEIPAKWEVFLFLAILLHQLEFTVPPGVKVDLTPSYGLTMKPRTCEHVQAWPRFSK

[14] = target: T5, Cytochrome P450 4F2 (Homo sapiens, UniProt P78329); test: Activity at human recombinant CYP4F2-mediated drug metabolism treated with 5 uM DB868 […] by HPLC-UV chromatography; assay type: ADME; conditions: recombinant enzyme, 3 h
T5 sequence (P78329 whole entry): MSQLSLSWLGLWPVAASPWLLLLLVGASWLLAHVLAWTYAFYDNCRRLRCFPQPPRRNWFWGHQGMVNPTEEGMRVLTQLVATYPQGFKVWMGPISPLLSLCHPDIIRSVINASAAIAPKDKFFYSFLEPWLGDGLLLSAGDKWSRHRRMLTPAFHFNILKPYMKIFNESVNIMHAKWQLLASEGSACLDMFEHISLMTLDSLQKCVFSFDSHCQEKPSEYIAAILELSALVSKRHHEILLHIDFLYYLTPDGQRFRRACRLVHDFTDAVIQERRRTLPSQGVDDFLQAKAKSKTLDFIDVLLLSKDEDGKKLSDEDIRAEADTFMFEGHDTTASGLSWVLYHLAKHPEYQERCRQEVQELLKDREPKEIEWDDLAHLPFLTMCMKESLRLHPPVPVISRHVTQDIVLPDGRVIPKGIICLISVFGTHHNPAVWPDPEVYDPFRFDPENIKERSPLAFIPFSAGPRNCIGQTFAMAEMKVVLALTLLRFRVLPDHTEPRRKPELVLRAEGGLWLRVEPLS

[15] = tested on: Liver microsome; test: Drug metabolism in human liver microsomes assessed as (3Z,3'Z)-6,6'-(furan-2,5-diyl)bis(N'-hydroxynicotinimidamide) formation measured by HPLC-MS/MS analysis; assay type: ADME; summary of the method: as §4
[16] = Drug metabolism in sandwich-cultured rat hepatocytes treated with 10 uM DB868 after 4 hrs of incubation by HPLC-MS/MS analysis; assay type: ADME, cell-based, Hepatocyte; summary of the method: as §2
[17] = target: T1, Cytochrome P450 3A4; test: Activity at human recombinant CYP3A4-mediated drug metabolism treated with 5 uM DB868 after 180 mins incubation by HPLC-UV chromatography; assay type: ADME; conditions: recombinant enzyme, 15 min, in the assay text read “15 mins” for “180 mins”; summary of the method: as §3

T1 sequence (P08684 whole entry): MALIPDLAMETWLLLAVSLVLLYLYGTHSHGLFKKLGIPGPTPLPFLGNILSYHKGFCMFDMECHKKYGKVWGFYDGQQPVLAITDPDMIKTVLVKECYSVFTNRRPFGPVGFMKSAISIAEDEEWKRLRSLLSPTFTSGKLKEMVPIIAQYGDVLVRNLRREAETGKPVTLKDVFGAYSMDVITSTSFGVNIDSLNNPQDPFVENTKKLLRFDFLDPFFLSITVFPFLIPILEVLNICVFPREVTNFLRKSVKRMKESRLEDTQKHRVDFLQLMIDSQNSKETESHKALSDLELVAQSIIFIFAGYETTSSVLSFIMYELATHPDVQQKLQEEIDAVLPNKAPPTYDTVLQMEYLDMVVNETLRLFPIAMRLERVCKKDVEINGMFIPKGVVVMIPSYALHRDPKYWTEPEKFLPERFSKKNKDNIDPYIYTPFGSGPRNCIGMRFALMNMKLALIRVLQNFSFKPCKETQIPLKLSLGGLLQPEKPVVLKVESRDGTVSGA

Retention_time [1] [min] | Retention_time [2] [min] | Drug metabolism [3] | Ratio [4] | Drug metabolism [5] | Drug metabolism [6] | Drug metabolism [7] | Drug metabolism [8] | Drug metabolism [9] | Drug metabolism [10] | Drug metabolism [11] | Vmax [12] [pmol/min] | Drug metabolism [13] | Drug metabolism [14] | S50 [15] [µM] | Drug metabolism [16] | Drug metabolism [17] | SMILES
8.3 | 8.3 |  |  |  |  |  |  |  |  |  |  |  |  |  |  |  | N=C(N)c1ccc(-c2ccc(-c3ccc(/C(N)=N/O)cn3)o2)nc1
 | 5.8 | metabolite_detected | 7800 | metabolite_detected | metabolite_not_detected | metabolite_detected |  |  |  |  |  |  |  |  |  |  | Cl.N=C(N)c1ccc(-c2ccc(-c3ccc(C(=N)N)cn3)o2)nc1
14.5 | 14.5 |  |  |  |  |  | metabolite_detected | metabolite_detected | metabolite_detected | metabolite_detected | 180 | metabolite_detected | metabolite_detected | 18 | metabolite_detected | metabolite_detected | CO/N=C(/N)c1ccc(-c2ccc(-c3ccc(/C(N)=N/O)cn3)o2)nc1
12.3 | 12.3 | metabolite_detected |  |  |  | metabolite_detected |  | metabolite_detected |  |  |  |  |  |  | metabolite_detected |  | CO/N=C(\N)c1ccc(-c2ccc(-c3ccc(C(=N)N)cn3)o2)nc1
10.5 | 10.5 |  |  |  |  | metabolite_detected |  | metabolite_detected |  | metabolite_detected |  | metabolite_detected |  |  |  |  | N=C(NO)c1ccc(-c2ccc(-c3ccc(C(=N)NO)cn3)o2)nc1
